This note sets out measurements from ChEMBL document CHEMBL3232734, “Nitric oxide (NO) releasing poly ADP-ribose polymerase 1 (PARP-1) inhibitors targeted to glutathione S-transferase P1-overexpressing cancer cells” (J Med Chem, 2014).

The test system of one series is Mus musculus. The experiment in a line: Systemic toxicity in NCr nu/nu athymic mouse xenografted with human A549 cells assessed as body weight at 92 umol/kg, iv administered two times a week for 4 weeks (reference value: 25.0 +/-0.78 gms). In kind it is organism-based. Conditions: in vivo, 672 h. For orientation: Xenograft models place foreign cells or tissue in a host animal.

Series [1] has as its system Tumour. The experiment in a line: Drug metabolism in tumor of NCr nu/nu athymic mouse xenografted with human A549 cells assessed as metabolite formation at 92 umol/kg, iv administered two times a week for 4 weeks. In kind it is ADME, organism-based, Neoplasm. The conditions noted are these: in vivo, 672 h. In short, it runs like this: (§1)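 A549 cells (RPMI 1640 + 10% FBS, ≤4 passages) harvested at 70–80% confluence, 5 × 10^6 cells in PBS implanted s.c.; at ~3 mm × 3 mm tumors, mice randomized into groups of 12. Tail-vein injection at 92 μmol/kg in 20 μL DMSO, twice weekly for 4 weeks; saline or DMSO controls. Tumors caliper-measured twice weekly, volume = π/2 × L × W². Tumors resected at end, frozen, extracted for metabolite analysis by LC/MS.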

Series [2] deals with T1, Glutathione S-transferase A1 (Homo sapiens, UniProt P08263).
T1 sequence (P08263 whole entry): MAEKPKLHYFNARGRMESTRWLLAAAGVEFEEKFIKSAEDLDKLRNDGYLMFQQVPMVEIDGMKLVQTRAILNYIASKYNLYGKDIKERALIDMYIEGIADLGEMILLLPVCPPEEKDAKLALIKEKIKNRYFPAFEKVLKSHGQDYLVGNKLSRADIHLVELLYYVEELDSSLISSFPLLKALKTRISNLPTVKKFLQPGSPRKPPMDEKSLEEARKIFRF
The experiment in a line: Ratio of prodrug activation in presence of GSH and recombinant GSTA1 (unknown origin) to prodrug activation in presence of GSH by UV-Visible spectrophotometry. In short, it runs like this:
(§2)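 UV–vis kinetics at 37 °C in 0.1 M phosphate buffer, pH 7.4, with 50 μM DTPA and 4 mM GSH, with or without 40 nM recombinant GSTP1 or GSTA1. Substrate (typically 10 μM) added after thermal equilibration. Absorbance followed at 302 nm; first-order rate from an exponential fit. Ratios are k with enzyme over k with GSH alone.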

Series [3] has as its system A549. The experiment in a line: Anticancer activity against human A549 cells xenografted in NCr nu/nu athymic mouse assessed as reduction of tumor growth at 92 umol/kg, iv administered two times a week for 4 weeks. The format is functional, organism-based. The method in brief: as §1
Series [4] concerns A549. Nature of the series: Induction of endoplasmic reticulum stress in human A549 cells assessed as protein glutathionylation measured within 1 hr post-drug treatment by immunoblot analysis. The format is functional, cell-based.
The subject of series [5] is A549. The experiment in a line: Anticancer activity against human A549 cells assessed as reduction in number of colonies at 1 uM in presence of 3 nM proteasome inhibitor bortezomib by colony forming assay. The format is functional, cell-based. The method in brief: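 A549 colony forming assay after combined treatment with the proteasome inhibitor bortezomib.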
Series [6] in a line: Prodrug activation assessed as GSH reactivity in aqueous phosphate buffer at pH 7.4 by UV-Visible spectrophotometer analysis. The format is physicochemical. In short, it runs like this: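 UV–vis kinetics at 37 °C in 0.1 M phosphate buffer, pH 7.4, with 50 μM DTPA and 4 mM GSH, with or without 40 nM recombinant GSTP1 or GSTA1. Substrate (typically 10 μM) added after thermal equilibration. Ratios are k with enzyme over k with GSH alone.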

The target in series [7] is Glutathione S-transferase P (Homo sapiens, UniProt P09211). The experiment in a line: Ratio of prodrug activation in presence of GSH and recombinant GSTP1 (unknown origin) to prodrug activation in presence of GSH by UV-Visible spectrophotometry. In short, it runs like this:
as §2

Series [8] deals with Poly [ADP-ribose] polymerase 1 (Homo sapiens, UniProt P09874). The experiment in a line: Inhibition of PARP-1 (unknown origin) assessed as incorporation of biotinylated poly ADP-ribose onto histone proteins at 0.1 to 1000 nM by colorimetric analysis in presence of GSH and GSTP1. In short, it runs like this: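 PARP activity measured with a colorimetric histone biotinylated poly(ADP-ribose) incorporation kit. GSH (4 mM) with or without 40 nM GSTP1 in PBS pH 7.4 was preincubated 10 min at 37 °C. Reaction started by adding prodrug (10 μM substrate) and ran a further 10 min; absorbance read at 450 nm. Inhibitors tested over 0.01 nM–1 μM.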
Poly [ADP-ribose] polymerase 1, sequence (P09874 whole entry): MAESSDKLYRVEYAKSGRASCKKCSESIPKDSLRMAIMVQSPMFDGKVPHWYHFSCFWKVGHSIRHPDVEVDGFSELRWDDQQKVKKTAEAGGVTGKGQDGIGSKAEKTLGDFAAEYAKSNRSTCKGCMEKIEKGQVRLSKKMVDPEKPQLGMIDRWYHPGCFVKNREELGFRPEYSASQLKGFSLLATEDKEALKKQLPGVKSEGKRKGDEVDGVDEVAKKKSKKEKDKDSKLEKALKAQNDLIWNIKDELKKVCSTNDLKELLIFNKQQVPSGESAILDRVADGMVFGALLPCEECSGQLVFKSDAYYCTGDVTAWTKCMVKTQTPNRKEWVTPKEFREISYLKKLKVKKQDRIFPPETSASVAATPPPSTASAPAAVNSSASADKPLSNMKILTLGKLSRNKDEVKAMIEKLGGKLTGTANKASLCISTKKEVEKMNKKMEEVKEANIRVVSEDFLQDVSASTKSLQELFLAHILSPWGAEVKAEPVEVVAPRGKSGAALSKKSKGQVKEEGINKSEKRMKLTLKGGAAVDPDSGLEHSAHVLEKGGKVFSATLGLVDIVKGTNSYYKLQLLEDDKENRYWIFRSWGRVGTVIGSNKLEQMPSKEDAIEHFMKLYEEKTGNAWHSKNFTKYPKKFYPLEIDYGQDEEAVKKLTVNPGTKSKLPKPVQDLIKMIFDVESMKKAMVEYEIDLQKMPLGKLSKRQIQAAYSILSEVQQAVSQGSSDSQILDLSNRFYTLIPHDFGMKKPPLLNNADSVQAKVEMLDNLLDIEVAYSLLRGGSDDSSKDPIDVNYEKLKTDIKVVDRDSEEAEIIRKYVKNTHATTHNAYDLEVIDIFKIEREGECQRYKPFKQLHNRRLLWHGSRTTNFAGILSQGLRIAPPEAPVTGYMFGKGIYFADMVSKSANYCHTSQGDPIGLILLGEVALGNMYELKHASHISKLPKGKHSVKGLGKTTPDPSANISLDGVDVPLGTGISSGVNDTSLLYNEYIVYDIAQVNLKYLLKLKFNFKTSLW

The target in series [9] is T2, MAP kinase p38 (Homo sapiens) (UniProt O15264+Q15759+Q16539+P53778). The experiment in a line: Induction of p38 phosphorylation in human A549 cells after 8 hrs by immunoblot analysis. The format is cell-based. In short, it runs like this: (§3)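 A549 cells treated with compound and p38 phosphorylation followed by immunoblot from 15 min to 8 h after the start of treatment. At least three independent experiments.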
A general note: Immunoblotting shows a protein as a band on a membrane.

The subject of series [10] is A549. Nature of the series: Drug metabolism in human A549 cells assessed as nitric oxide release at 10 uM by LC/MS/MS analysis in presence of GSH/GSTP1. The format is ADME, cell-based. Conditions: a549, 10 µM. In short, it runs like this:
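A549 cells were plated in 75 cm2 flasks and grown overnight at 37 °C, then treated with 10 μM compound for varying times up to 1 h. Cells were lysed in 10 mM HCl/acetonitrile, 5-sulfosalicylic acid was added, and the precipitate was spun off at 12000g for 15 min. Supernatant was filtered and metabolites were identified by positive-ion LC/MS/MS (Q-TOF, C18, water/acetonitrile/0.1% formic acid gradient).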

Series [11] addresses Eukaryotic translation initiation factor 2 subunit 1 (Homo sapiens) (UniProt P05198). The experiment in a line: Induction of eIF2-alpha phosphorylation in human A549 cells by immunoblot analysis. The format is cell-based.
Series [12] addresses T2, MAP kinase p38 (Homo sapiens). The experiment in a line: Induction of p38 phosphorylation in human A549 cells within 15 mins after drug treatment by immunoblot analysis. The format is cell-based. In short, it runs like this:
as §3

In series [13] the test system is A549. The experiment in a line: Induction of apoptosis in human A549 cells assessed as cleaved caspase 8 level at 1 uM within 6 hrs after drug treatment by immunoblot analysis. In kind it is functional, cell-based. The method in brief:
(§4)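 A549 cells treated with compound, lysed and immunoblotted for cleaved caspase 8, caspases 3 and 7, and PARP (full-length and cleaved). Caspase 8 was read within 6 h at 1 μM. Representative of at least three independent experiments.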

Series [14] concerns A549. Nature of the series: Induction of endoplasmic reticulum stress in human A549 cells assessed as upregulation of ATF4 protein expression by immunoblot analysis. In kind it is functional, cell-based.
Another series relates to U-937. Nature of the series: Drug metabolism in human U937 cells assessed as nitric oxide release at 5 uM by LC/MS/MS analysis in presence of GSH/GSTP1. The conditions noted are these: u-937, 5 µM.
The test system of series [15] is A549. Nature of the series: Induction of endoplasmic reticulum stress in human A549 cells assessed as upregulation of CHOP protein expression by immunoblot analysis. In kind it is functional, cell-based.
The test system of series [16] is A549. The experiment in a line: Induction of apoptosis in human A549 cells assessed as cleaved caspase 7 level by immunoblot analysis. In kind it is functional, cell-based. The method in brief: as §4
Series [17] concerns Tumour. The experiment in a line: Drug uptake in tumor of NCr nu/nu athymic mouse xenografted with human A549 cells at 92 umol/kg, iv administered two times a week for 4 weeks. Conditions: in vivo, 672 h. The format is ADME, organism-based, Neoplasm. In short, it runs like this: as §1
Series [18] deals with A549. Nature of the series: Induction of apoptosis in human A549 cells assessed as cleaved PARP level by immunoblot analysis. The format is functional, cell-based. The method in brief:
as §4

The test system of series [19] is A549. The experiment in a line: Induction of endoplasmic reticulum stress in human A549 cells assessed as upregulation of BiP protein expression by immunoblot analysis. In kind it is functional, cell-based.
Series [20] relates to A549. The experiment in a line: Induction of apoptosis in human A549 cells assessed as cleaved PARP level after 8 hrs by immunoblot analysis. In kind it is functional, cell-based. In short, it runs like this:
as §4

The subject of series [21] is A549. Nature of the series: Induction of apoptosis in human A549 cells assessed as cleaved caspase 3 level by immunoblot analysis. The format is functional, cell-based. In short, it runs like this: as §4
Series [22] has as its system A549. The experiment in a line: Induction of endoplasmic reticulum stress in human A549 cells assessed as protein glutathionylation after 8 hrs by immunoblot analysis. In kind it is functional, cell-based.

The source made the active and inactive calls. The rule behind the calls is not given here.

Eukaryotic translation initiation factor 2 subunit 1 (Homo sapiens), sequence (P05198 whole entry): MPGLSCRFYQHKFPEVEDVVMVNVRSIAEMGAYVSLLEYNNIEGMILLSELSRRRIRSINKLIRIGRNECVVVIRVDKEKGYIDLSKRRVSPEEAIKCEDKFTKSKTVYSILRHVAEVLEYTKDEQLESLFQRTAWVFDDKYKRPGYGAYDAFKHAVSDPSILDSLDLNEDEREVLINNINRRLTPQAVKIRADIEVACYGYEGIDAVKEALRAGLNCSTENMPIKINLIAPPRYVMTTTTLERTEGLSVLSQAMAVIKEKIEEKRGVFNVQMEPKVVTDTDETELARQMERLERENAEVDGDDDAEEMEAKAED
Glutathione S-transferase P, sequence (P09211 whole entry): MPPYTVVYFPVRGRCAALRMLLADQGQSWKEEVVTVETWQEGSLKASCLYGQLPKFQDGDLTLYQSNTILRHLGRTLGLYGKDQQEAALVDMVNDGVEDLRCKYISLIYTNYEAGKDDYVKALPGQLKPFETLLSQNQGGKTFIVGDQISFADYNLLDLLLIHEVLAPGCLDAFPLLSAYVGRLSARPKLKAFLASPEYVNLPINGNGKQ

For `CN(C)/[N+]([O-])=N\Oc1cc(O/N=[N+](\[O-])N2CCN(C(=O)c3cc(Cc4n[nH]c(=O)c5ccccc45)ccc3F)CC2)c([N+](=O)[O-])cc1[N+](=O)[O-]`, the Activity in the series on Mus musculus amounted to 25.3 g. For the same compound, the Drug metabolism result in the series on Tumour [1], in the series on A549 [10] and with U-937 was “metabolite_detected” each time. Further, the Ratio in series [2] was found to be 9.2; in [7], 13.3. Also, the “growth inhibition (GI)” value in the series with A549 [3] was “Active”. Moreover, the result (in the series with A549 [4]; in series [9]; in series [11]; in series [12]; in the series with A549 [13]; in the series on A549 [14]) was Active. Besides, the outcome with A549 [15], in the series on A549 [16], with A549 [18], in the series with A549 [19], with A549 [20] and in the series on A549 [21] was Active. Moreover, the inhibition result (in the series on A549 [5]; in series [8]) was “Active” throughout. The t1/2 in series [6] was found to be 16 min. In the series on Tumour [17], the Drug uptake entry is “Active”. Moreover, in the series on A549 [22], the result was inactive.
